Reference: ChEMBL document CHEMBL1148752, “Dopamine/serotonin receptor ligands. 16.(1) Expanding dibenz[d,g]azecines to 11- and 12-membered homologues. Interaction with dopamine D(1)-D(5) receptors” (J Med Chem, 2007)

Experiments:
D(1B) dopamine receptor = D(1B) dopamine receptor (Homo sapiens, UniProt P21918); assay: Displacement of [3H]SCH 23390 from human dopamine D5 receptor expressed in HEK293 cells; assay type: cell-based
D(4) dopamine receptor = biological target: T1, D(4) dopamine receptor (Homo sapiens, UniProt P21917); assay: Displacement of [3H]spiperone from human dopamine D4.4 receptor expressed in CHO cells; assay type: cell-based
T1 sequence (P21917 whole entry): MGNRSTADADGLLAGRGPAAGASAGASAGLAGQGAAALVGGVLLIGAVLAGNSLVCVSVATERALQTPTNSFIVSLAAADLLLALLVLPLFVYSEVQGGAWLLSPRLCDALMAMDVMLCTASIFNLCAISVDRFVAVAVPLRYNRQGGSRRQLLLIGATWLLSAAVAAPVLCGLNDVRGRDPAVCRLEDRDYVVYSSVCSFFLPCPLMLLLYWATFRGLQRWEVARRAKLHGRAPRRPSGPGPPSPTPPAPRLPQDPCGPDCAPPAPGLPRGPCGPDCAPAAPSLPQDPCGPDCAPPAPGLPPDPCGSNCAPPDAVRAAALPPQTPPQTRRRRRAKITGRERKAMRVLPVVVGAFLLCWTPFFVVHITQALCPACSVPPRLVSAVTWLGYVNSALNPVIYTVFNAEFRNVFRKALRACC
Procedure, shortened: (§1)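 Competition binding at cloned human receptors of the D2 family with [3H]spiperone as radioligand; test ligand displacement expressed as Ki.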

D(1A) dopamine receptor = D(1A) dopamine receptor (Homo sapiens, UniProt P21728); assay: Displacement of [3H]SCH 23390 from human dopamine D1 receptor
Chain of D(1A) dopamine receptor (P21728 whole entry): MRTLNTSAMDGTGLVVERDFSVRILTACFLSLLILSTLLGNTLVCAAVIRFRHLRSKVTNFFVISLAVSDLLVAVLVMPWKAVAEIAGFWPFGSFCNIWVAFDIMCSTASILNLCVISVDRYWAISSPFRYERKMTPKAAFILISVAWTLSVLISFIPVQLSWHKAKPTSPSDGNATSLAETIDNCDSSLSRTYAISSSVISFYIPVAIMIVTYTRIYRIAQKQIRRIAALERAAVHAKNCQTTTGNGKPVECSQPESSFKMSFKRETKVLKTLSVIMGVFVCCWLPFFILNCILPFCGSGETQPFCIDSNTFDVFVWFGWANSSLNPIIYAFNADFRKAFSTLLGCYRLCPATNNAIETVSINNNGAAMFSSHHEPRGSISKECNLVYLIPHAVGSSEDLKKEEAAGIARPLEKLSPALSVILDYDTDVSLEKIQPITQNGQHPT
Procedure, shortened: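 Competition binding at cloned human receptors of the D1 family with [3H]SCH 23390 as radioligand; test ligand displacement expressed as Ki.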

D(2) dopamine receptor = D(2) dopamine receptor (Homo sapiens, UniProt P14416); assay: Displacement of [3H]spiperone from human dopamine D2L receptor expressed in HEK293 cells; assay type: cell-based; procedure, shortened: as §1
Chain of D(2) dopamine receptor (P14416 whole entry): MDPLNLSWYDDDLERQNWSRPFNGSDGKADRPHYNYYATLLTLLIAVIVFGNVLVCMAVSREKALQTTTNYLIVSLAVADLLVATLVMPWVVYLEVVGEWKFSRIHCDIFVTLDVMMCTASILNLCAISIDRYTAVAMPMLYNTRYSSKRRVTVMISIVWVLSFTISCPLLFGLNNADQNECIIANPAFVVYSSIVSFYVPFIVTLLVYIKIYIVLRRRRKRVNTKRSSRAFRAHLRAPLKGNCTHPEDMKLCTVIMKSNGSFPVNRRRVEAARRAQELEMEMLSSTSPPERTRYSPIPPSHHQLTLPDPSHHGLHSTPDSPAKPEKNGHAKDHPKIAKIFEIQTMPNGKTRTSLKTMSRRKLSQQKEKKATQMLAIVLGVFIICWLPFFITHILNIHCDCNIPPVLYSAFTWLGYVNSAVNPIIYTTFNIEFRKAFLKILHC

D(3) dopamine receptor = D(3) dopamine receptor (Homo sapiens, UniProt P35462); assay: Displacement of [3H]spiperone from human dopamine D3 receptor expressed in CHO cells; assay type: cell-based; procedure, shortened: as §1
Chain of D(3) dopamine receptor (P35462 whole entry): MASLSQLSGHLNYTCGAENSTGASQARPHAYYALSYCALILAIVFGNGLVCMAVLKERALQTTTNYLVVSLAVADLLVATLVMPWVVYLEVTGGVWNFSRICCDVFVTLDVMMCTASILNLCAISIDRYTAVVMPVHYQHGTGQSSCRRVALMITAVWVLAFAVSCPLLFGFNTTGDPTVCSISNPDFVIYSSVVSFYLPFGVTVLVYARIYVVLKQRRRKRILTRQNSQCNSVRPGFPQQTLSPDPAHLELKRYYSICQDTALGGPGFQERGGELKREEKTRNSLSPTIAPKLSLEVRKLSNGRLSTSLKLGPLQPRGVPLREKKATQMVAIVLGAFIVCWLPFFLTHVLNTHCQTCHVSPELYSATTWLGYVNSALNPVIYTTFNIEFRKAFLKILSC

Chain of D(1B) dopamine receptor (P21918 whole entry): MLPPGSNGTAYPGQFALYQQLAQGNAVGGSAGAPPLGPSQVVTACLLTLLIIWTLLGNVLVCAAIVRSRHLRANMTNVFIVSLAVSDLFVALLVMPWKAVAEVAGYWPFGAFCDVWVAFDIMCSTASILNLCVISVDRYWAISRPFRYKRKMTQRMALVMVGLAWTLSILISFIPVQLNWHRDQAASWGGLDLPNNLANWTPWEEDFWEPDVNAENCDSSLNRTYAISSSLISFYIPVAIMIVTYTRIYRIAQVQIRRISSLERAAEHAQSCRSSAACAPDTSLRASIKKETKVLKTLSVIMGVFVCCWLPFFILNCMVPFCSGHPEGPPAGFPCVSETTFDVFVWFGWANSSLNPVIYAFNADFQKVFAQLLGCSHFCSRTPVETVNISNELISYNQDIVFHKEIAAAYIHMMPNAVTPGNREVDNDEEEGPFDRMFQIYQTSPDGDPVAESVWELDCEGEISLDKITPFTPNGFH

| SMILES | Ki (D(1B) dopamine receptor) | Ki (D(4) dopamine receptor) | Ki (D(1A) dopamine receptor) | Ki (D(2) dopamine receptor) | Ki (D(3) dopamine receptor) |
| --- | --- | --- | --- | --- | --- |
| CN1CCCc2ccccc2Cc2ccc(O)cc2CC1 | 9.8 nM | 60.1 nM | 3.2 nM | 74 nM | 100 nM |
| COc1ccc2c(c1)CCCN(C)CCCc1ccccc1C2 | 53 nM | 2870 nM | 23.5 nM | 172 nM | 1350 nM |
| COc1ccc2c(c1)Cc1ccccc1CCCN(C)CC2 | 75 nM | 2760 nM | 137 nM | 1400 nM | 23900 nM |
| COc1ccc2c(c1)CCN(C)CCCc1ccccc1C2 | 4.6 nM | 271 nM | 18.5 nM | 87 nM | 507 nM |
| COc1ccc2c(c1)CCN(C)CCc1ccccc1C2 | 54 nM |  |  |  |  |
| CN1CCCc2cc(O)ccc2Cc2ccccc2CC1 | 17 nM | 2260 nM | 13.9 nM | 518 nM | 6120 nM |
| COc1ccc2c(c1)CCCN(C)CCc1ccccc1C2 | 55 nM | 1100 nM | 29.4 nM | 25 nM | 3140 nM |
| CN1CCCc2ccccc2Cc2ccc(O)cc2CCC1 | 95 nM | 422 nM | 83 nM | 382 nM | 3960 nM |
| COc1cc2c(cc1Cl)CCN1CCCc3ccccc3C21 (stereo unspecified) | > 10000 nM | > 10000 nM | > 10000 nM | > 10000 nM | > 10000 nM |
| CN1CCCc2ccccc2Cc2cc(O)ccc2CC1 | 69 nM | 3750 nM | 70 nM | 63 nM | 776 nM |
| Oc1ccc2c(c1)CCCNCCc1ccccc1C2 | 314 nM | 4260 nM | 291 nM | 857 nM | 6900 nM |
| COc1ccc(CCN2CCCc3ccccc3C2)cc1Cl | > 10000 nM | > 10000 nM | > 10000 nM | > 10000 nM | > 10000 nM |
| COc1cc2c(cc1OC)Cc1ccccc1CCCN(C)CC2 | 510 nM | 5050 nM | 579 nM | 1030 nM | 14800 nM |
| COc1ccc2c(c1)CCCN1CCCc3ccccc3C21 (stereo unspecified) | > 10000 nM | > 10000 nM | > 10000 nM | > 10000 nM | > 10000 nM |
